From ChEMBL document CHEMBL3792343, “10-Boronic acid substituted camptothecin as prodrug of SN-38” (Eur J Med Chem, 2016) come the findings set out here.

Series [1] relates to Mus musculus. The series can be described thus: Toxicity in mouse xenografted with human U87MG cells assessed as death at 15 mg/kg, ip administered as q3w/14 days regime. The class given is organism-based, U-87MG ATCC. Conditions: in vivo, 336 h.
Series [2] concerns Mus musculus. Description: Toxicity in mouse xenografted with human U87MG cells assessed as change in body weight at 15 mg/kg, ip administered as q3w/14 days regime (reference value: 23.12%). The class given is organism-based, U-87MG ATCC. Particulars: in vivo, 336 h.
Series [3] is described as follows: Antitumor activity against human U87MG cells xenografted in mouse assessed as tumor volume at 15 mg/kg, ip administered as q3w/14 days regime relative to control. The series is classed as functional, U-87MG ATCC. The essentials: (§1)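 Mice bearing U87MG xenografts randomised at about 130 mm3 tumour volume (n = 12 control, n = 6 per treatment); dosing i.p. three times a week to end of study (q3w/14). Read-out is relative tumour volume (RTV), with T/C (%) versus untreated control; significance by Student's t-test.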

Series [4] can be described thus: Antitumor activity against human U87MG cells xenografted in mouse assessed as tumor volume at 0.5 mg/kg, ip administered as q3w/14 days regime relative to control. The series is classed as functional, U-87MG ATCC. The gist of the method: as §1
For series [5], the system named is Mus musculus. Description: Toxicity in mouse xenografted with human U87MG cells assessed as overt signs of symptoms at 2 mg/kg, ip administered as q3w/14 days regime. The class given is organism-based, U-87MG ATCC. Particulars: in vivo, 336 h.
In series [6] the test system is Mus musculus. Description: Toxicity in mouse xenografted with human U87MG cells assessed as anaphylactic reaction at 2 mg/kg, ip administered as q3w/14 days regime. The series is classed as organism-based, U-87MG ATCC. Conditions: in vivo, 336 h.
Series [7] can be described thus: Prodrug activation in pH 7.4 phosphate buffer assessed as H2O2-mediated SN38 release incubated for 8 hrs by HPLC analysis. Particulars: pH 7.4, 8 h. The essentials:
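Prodrug (1 mM) in phosphate buffer pH 7.4 with H2O2 at 0.5–10 mM final, 37 °C for 8 h. Quenched with equal volume of 50 mM sodium thiosulfate; SN-38 release quantified by HPLC.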

For series [8], the system named is MCF7. Description: Retention time in human MCF7 cells at 10^-5 M by HPLC analysis. The series is classed as ADME, cell-based. Particulars: mcf7, 10 µM. The essentials:
(§2)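 MCF-7 cells exposed to 10^-5 M prodrug for 2 days; culture medium collected, centrifuged to remove cells, diluted to fixed volume and analysed by HPLC. Prodrug and SN-38 identified by retention time; relative amounts taken from chromatographic peak areas.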

In series [9] the test system is MCF7. Description: Drug level in human MCF7 cells at 10^-5 M after 2 days by HPLC analysis. Conditions: mcf7, 48 h, 10 µM. The class given is ADME, cell-based. The gist of the method: as §2
A short description of series [10]: Cytotoxicity against human HCT15 cells assessed as growth inhibition after 72 hrs by SRB assay. The series is classed as functional, cell-based. Conditions: HCT-15, 72 h. The gist of the method:
(§3)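 Cells from ATCC, 6,000–10,000 per well, treated in triplicate with graded concentrations for 72 h at 37 °C. Growth inhibition read by sulforhodamine B staining; IC50 taken from dose–response curves.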

A further series has as its system HT-29. Description: Cytotoxicity against human HT-29 cells assessed as growth inhibition after 72 hrs by SRB assay. The series is classed as functional, cell-based. Conditions: HT-29, 72 h. The essentials:
as §3

For the next series, the system named is MDA-MB-231. Description: Cytotoxicity against human MDA-MB-231 cells assessed as growth inhibition after 72 hrs by SRB assay. The class given is functional, cell-based. Conditions: MDA-MB-231, 72 h. The gist of the method: as §3
Series [11] deals with MCF7. Description: Cytotoxicity against human MCF7 cells assessed as growth inhibition after 72 hrs by SRB assay. The series is classed as functional, cell-based. Particulars: MCF7, 72 h. The essentials: as §3
Series [12] can be described thus: Cytotoxicity against human U87MG cells assessed as growth inhibition after 72 hrs by SRB assay. Conditions: U-87 MG. The class given is functional, cell-based, U-87MG ATCC. The essentials:
as §3

In the next series the test system is U-251. Description: Cytotoxicity against human U251 cells assessed as growth inhibition after 72 hrs by SRB assay. The class given is functional, cell-based. Particulars: U-251, 72 h. The gist of the method: as §3
For series [13], the target named is T1, DNA topoisomerase 1 (Homo sapiens) (UniProt P11387).
T1 sequence (whole entry): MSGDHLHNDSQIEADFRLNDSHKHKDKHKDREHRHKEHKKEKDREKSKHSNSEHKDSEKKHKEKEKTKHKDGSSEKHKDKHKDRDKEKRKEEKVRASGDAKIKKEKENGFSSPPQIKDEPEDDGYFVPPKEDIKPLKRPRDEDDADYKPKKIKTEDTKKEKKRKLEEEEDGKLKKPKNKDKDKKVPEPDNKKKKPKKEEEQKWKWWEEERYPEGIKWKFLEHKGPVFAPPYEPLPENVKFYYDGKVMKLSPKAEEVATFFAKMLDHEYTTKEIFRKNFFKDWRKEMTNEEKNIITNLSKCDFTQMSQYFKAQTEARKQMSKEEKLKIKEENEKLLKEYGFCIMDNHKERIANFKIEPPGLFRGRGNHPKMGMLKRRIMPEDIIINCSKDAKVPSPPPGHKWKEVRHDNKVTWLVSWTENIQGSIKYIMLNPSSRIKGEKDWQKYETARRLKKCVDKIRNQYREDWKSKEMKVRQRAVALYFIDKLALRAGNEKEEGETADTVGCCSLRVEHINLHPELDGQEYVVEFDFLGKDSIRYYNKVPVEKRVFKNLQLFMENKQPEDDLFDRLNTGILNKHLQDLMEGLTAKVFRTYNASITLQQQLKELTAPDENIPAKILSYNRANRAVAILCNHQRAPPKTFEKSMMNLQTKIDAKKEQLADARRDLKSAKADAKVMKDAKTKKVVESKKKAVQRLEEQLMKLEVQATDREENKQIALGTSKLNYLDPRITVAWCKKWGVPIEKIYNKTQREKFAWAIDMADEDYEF
Description: Inhibition of topoisomerase 1 (unknown origin) assessed as reduction in enzyme-mediated relaxation of supercoiled pBR322 DNA at 100 uM after 30 mins by agarose gel electrophoresis.

The subject of series [14] is Mus musculus. The series can be described thus: Toxicity in mouse xenografted with human U87MG cells assessed as death at 2 mg/kg, ip administered as q3w/14 days regime. The series is classed as organism-based, U-87MG ATCC. Conditions: in vivo, 336 h.
Series [15] relates to Mus musculus. The series can be described thus: Toxicity in mouse xenografted with human U87MG cells assessed as death at 0.5 mg/kg, ip administered as q3w/14 days regime. The class given is organism-based, U-87MG ATCC. Particulars: in vivo, 336 h.
Series [16] relates to Mus musculus. The series can be described thus: Toxicity in mouse xenografted with human U87MG cells assessed as change in body weight at 2 mg/kg, ip administered as q3w/14 days regime (reference value: 23.12%). The series is classed as organism-based, U-87MG ATCC. Particulars: in vivo, 336 h.
Series [17] relates to Mus musculus. Description: Toxicity in mouse xenografted with human U87MG cells assessed as change in body weight at 0.5 mg/kg, ip administered as q3w/14 days regime (reference value: 23.12%). The class given is organism-based, U-87MG ATCC. Particulars: in vivo, 336 h.
Series [18] is described as follows: Antitumor activity against human U87MG cells xenografted in mouse assessed as tumor volume at 2 mg/kg, ip administered as q3w/14 days regime relative to control. The series is classed as functional, U-87MG ATCC. The gist of the method:
as §1

pIC50: −log10 of the molar value. The source made the active and inactive calls. The calls are words filed in the database; no cut-off is given here.

`CCc1c2c(nc3ccc(B4OC(C)(C)C(C)(C)O4)cc13)-c1cc3c(c(=O)n1C2)COC(=O)[C@]3(O)CC`: the Activity result in the series on Mus musculus [1] was “Non-toxic”; with Mus musculus [2], 15.88%. Besides, in [3], the T/C is 8.39%.
Take `CCc1c2c(nc3ccc(B(O)O)cc13)-c1cc3c(c(=O)n1C2)COC(=O)[C@]3(O)CC`: the figures for the T/C in [4] and in series [18] were 105.99% and 28.1%, respectively. The Activity entry with Mus musculus [5] is listed as “Non-toxic”; with Mus musculus [6], “Non-toxic”; with Mus musculus [14], “Non-toxic”; in the series with Mus musculus [15], “Non-toxic”; in the series on Mus musculus [16] it was 2.11%; with Mus musculus [17], 12.69%. Moreover, the Drug metabolism entry in series [7] is listed as “Dose-dependent effect”. Moreover, in the series on MCF7 [8], the Retention_time is 12.87 min. Further, in the series on MCF7 [9], the Drug uptake turned out to be 59%. Also, the pIC50 in series [10] was 7.74; in the series with HT-29, 7.33; with MDA-MB-231, 5.37; with MCF7 [11] it was 6.20; in series [12], 7.33; in the series with U-251, 7.44. Also, in series [13], the inhibition result is “Active”.
The molecule `CCc1c2c(nc3ccc(O)cc13)-c1cc3c(c(=O)n1C2)COC(=O)[C@]3(O)CC` [7-ETHYL-10-HYDROXYCAMPTOTHECIN] returned a Retention_time in the series with MCF7 [8] of 8.85 min. For the same molecule, the pIC50 in series [10] is 8.10; in the series on HT-29, 7.27; with MDA-MB-231, 5.71; in the series with MCF7 [11], 6.29; in series [12] it was 7.52; in the series with U-251, 7.68.
